Source: ChEMBL document CHEMBL1144185, “Synthesis and SAR study of N-(4-hydroxy-3-(2-hydroxynaphthalene-1-yl)phenyl)-arylsulfonamides: heat shock protein 90 (Hsp90) inhibitors with submicromolar activity in an in vitro assay” (Bioorg Med Chem Lett, 2008)
pIC50: −log10 of the molar value. Activity calls are given as the source filed them. No cut-off for these calls is given here.

Biological target: T1, Heat shock protein HSP90 (Homo sapiens, UniProt P07900+P08238)
Assay: Inhibition of Hsp90 in human SKBR3 cells assessed as Her2 degradation after 24 hrs by Western blot
Assay type: cell-based
Settings: sk-br-3

IC50 | Compound
20 µM | COc1ccc(O)c(O)c1-c1cc(NS(=O)(=O)c2cc(Cl)ccc2Cl)ccc1N

Tested on: SK-BR-3
Assay: cells
Settings: Homo sapiens, SK-BR-3, 72 h

pIC50 | Compound
5.36 | O=S(=O)(Nc1ccc(O)c(-c2c(O)ccc3c2OCO3)c1)c1cc(Cl)ccc1Cl
< 4.30 | O=S(=O)(Nc1ccc(O)c(-c2c(O)ccc3ccccc23)c1)c1ccc(O)cc1O
5.22 | COc1ccc(O)c(O)c1-c1cc(NS(=O)(=O)c2cc(Cl)ccc2Cl)ccc1N
5.22 | O=S(=O)(Nc1ccc(O)c(-c2c(O)ccc3ccccc23)c1)c1cc(Cl)ccc1Cl

Biological target: T1, Heat shock protein HSP90
Assay: Inhibition of Hsp90 in human SKBR3 cells assessed as interaction with Cy3b-conjugated geldanamycin by FP assay
Assay type: cell-based
Settings: sk-br-3

IC50 | pIC50 | Compound
14.5 µM |  | O=S(=O)(Nc1cccc(-c2c(O)ccc3c2OCO3)c1)c1cc(Cl)ccc1Cl
 | 5.35 | N#Cc1ccccc1S(=O)(=O)Nc1ccc(O)c(-c2c(O)ccc3ccccc23)c1
1.7 µM |  | O=S(=O)(Nc1ccc(O)c(-c2c(O)ccc3c2OCO3)c1)c1cc(Cl)ccc1Cl
2.5 µM |  | COc1ccc(S(=O)(=O)Nc2ccc(O)c(-c3c(O)ccc4ccccc34)c2)c(OC)c1
19.4 µM |  | O=S(=O)(Nc1ccc(O)c(-c2ccccc2O)c1)c1cc(Cl)ccc1Cl
4.5 µM |  | O=S(=O)(Nc1ccc(O)c(-c2c(O)ccc3ccccc23)c1)c1ccccc1
1.3 µM |  | COc1cc(O)ccc1S(=O)(=O)Nc1ccc(O)c(-c2c(O)ccc3ccccc23)c1
26 µM |  | O=[N+]([O-])c1cc(S(=O)(=O)Nc2ccc(F)c(-c3c(O)ccc4c3OCO4)c2)ccc1Cl
9.5 µM |  | Nc1ccc(NS(=O)(=O)c2ccc(O)cc2O)cc1-c1c(O)ccc2ccccc12
1.8 µM |  | O=S(=O)(Nc1ccc(O)c(-c2c(O)ccc3ccccc23)c1)c1ccc(O)cc1O
19.6 µM |  | O=S(=O)(Nc1cccc(-c2c(O)ccc3c2OCO3)c1)c1ccc(F)cc1
0.55 µM |  | COc1ccc(O)c(O)c1-c1cc(NS(=O)(=O)c2cc(Cl)ccc2Cl)ccc1N
28 µM |  | Cc1ccc(S(=O)(=O)Nc2ccc(F)c(-c3c(O)ccc4c3OCO4)c2)cc1
27 µM |  | N#Cc1cc(S(=O)(=O)Nc2ccc(F)c(-c3c(O)ccc4c3OCO4)c2)ccc1F
31.3 µM |  | Cc1ccc(S(=O)(=O)Nc2cccc(-c3c(O)ccc4c3OCO4)c2)cc1
25 µM |  | COc1ccc(S(=O)(=O)Nc2ccc(N)c(-c3c(O)ccc4ccccc34)c2)c(OC)c1
9.4 µM |  | Nc1ccc(NS(=O)(=O)c2cc(Cl)ccc2Cl)cc1-c1c(O)ccc2ccccc12

Biological target: T1, Heat shock protein HSP90
Assay: Inhibition of Hsp90 in human SKBR3 cells assessed as interaction with Cy3b-conjugated geldanamycin upto 50 uM by FP assay
Assay type: cell-based
Settings: SK-BR-3
Method in brief: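 Fluorescence polarization binding assay measuring displacement of fluorescently labeled geldanamycin from the Hsp90 ATP-binding site. Compounds were tested up to a maximum of 50 µM.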

Activity | Compound
inactive | O=[N+]([O-])c1cccc(S(=O)(=O)Nc2ccc(O)c(-c3ccccc3O)c2)c1
inactive | COc1ccc2c(c1-c1cc(NS(=O)(=O)c3ccccc3N)ccc1N)OCO2
inactive | COc1ccc2c(c1-c1cc(NS(=O)(=O)c3cccc([N+](=O)[O-])c3)ccc1N)OCO2
inactive | Nc1ccc(NS(=O)(=O)c2cc(Cl)ccc2Cl)cc1-c1ccccc1O
inactive | COc1ccc(S(=O)(=O)Nc2ccc(O)c(-c3ccccc3O)c2)cc1OC
inactive | O=C(O)c1ccc(S(=O)(=O)Nc2ccccc2-c2c(O)ccc3c2OCO3)cc1
inactive | Cc1ccc(S(=O)(=O)Nc2ccc(O)c(-c3ccccc3O)c2)cc1
inactive | O=[N+]([O-])c1ccccc1S(=O)(=O)Nc1ccc(F)c(-c2c(O)ccc3c2OCO3)c1
inactive | O=[N+]([O-])c1cccc(S(=O)(=O)Nc2ccc(F)c(-c3c(O)ccc4c3OCO4)c2)c1
inactive | Nc1ccccc1S(=O)(=O)Nc1ccc(O)c(-c2ccccc2O)c1
inactive | N#Cc1cc(S(=O)(=O)Nc2ccccc2-c2c(O)ccc3c2OCO3)ccc1F
inactive | COc1ccc(S(=O)(=O)Nc2ccc(N)c(-c3c(OC)ccc4c3OCO4)c2)cc1OC
inactive | O=C(O)c1cccc(S(=O)(=O)Nc2ccc(F)c(-c3c(O)ccc4c3OCO4)c2)c1
inactive | Cc1ccc(S(=O)(=O)Nc2ccc(N)c(-c3ccccc3O)c2)cc1
inactive | COc1ccc(S(=O)(=O)Nc2ccc(N)c(-c3ccccc3O)c2)cc1OC
inactive | O=S(=O)(Nc1ccc(F)c(-c2c(O)ccc3c2OCO3)c1)c1ccc(F)cc1
inactive | Nc1cccc(S(=O)(=O)Nc2ccc(F)c(-c3c(O)ccc4c3OCO4)c2)c1
inactive | O=[N+]([O-])c1ccccc1S(=O)(=O)Nc1ccc(O)c(-c2ccccc2O)c1
inactive | Nc1ccccc1S(=O)(=O)Nc1ccc(F)c(-c2c(O)ccc3c2OCO3)c1
inactive | N#Cc1cc(S(=O)(=O)Nc2cccc(-c3c(O)ccc4c3OCO4)c2)ccc1F
inactive | COc1ccc2c(c1-c1cc(NS(=O)(=O)c3ccccc3[N+](=O)[O-])ccc1N)OCO2
inactive | Nc1cccc(S(=O)(=O)Nc2ccc(O)c(-c3ccccc3O)c2)c1
inactive | COc1ccc2c(c1-c1cc(NS(=O)(=O)c3cc(Cl)ccc3Cl)ccc1N)OCO2
inactive | O=S(=O)(Nc1ccccc1-c1c(O)ccc2c1OCO2)c1cc(Cl)ccc1Cl
inactive | Nc1ccc(NS(=O)(=O)c2ccccc2)cc1-c1c(O)ccc2ccccc12
inactive | COc1ccc2c(c1-c1cc(NS(=O)(=O)c3ccc(C)cc3)ccc1N)OCO2
inactive | COc1ccc2c(c1-c1cc(NS(=O)(=O)c3cccc(N)c3)ccc1N)OCO2
